Many of the other results were omitted from the sample, so hits are more common in it than they were.
KDM4C inh: inhibitors of human demethylase GASC-1 KDM4C; Q9H3R0; GST-KDM4C 2-372, H3K9me3 peptide, LANCE TR-FRET; inhibition, % at 12.5 µM; actives 0.15% (n = 96,000);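 active = mean replicate inhibition above about 25%, with at least 55% of replicates also reaching it, limit read from the data, passing the limit was not always enough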
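System: N-terminal GST-fused human GASC-1 (KDM4C) fragment, residues 2-372; amount: enzyme final amount 10 nM; incubation: reaction 30 min RT, detection step 1 h RT; medium: HEPES buffer, pH 7.5, plus ascorbate; technique: LANCE TR-FRET, Eu antibody, ULight-streptavidin, EDTA, ex 340 nm, em 618/671 nm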
IDH1 R132H inh: inhibitors of human IDH1 R132H; inhibition, % at 10 µM; O75874; actives 0.18% (n = 70,000); IDH1 R132H reductase, diaphorase/resazurin fluorescence, 60 min; in the data active = inhibition above about 34%;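 note: 0% = DMSO and 100% = no enzyme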
Target sequence (O75874 whole entry R132H): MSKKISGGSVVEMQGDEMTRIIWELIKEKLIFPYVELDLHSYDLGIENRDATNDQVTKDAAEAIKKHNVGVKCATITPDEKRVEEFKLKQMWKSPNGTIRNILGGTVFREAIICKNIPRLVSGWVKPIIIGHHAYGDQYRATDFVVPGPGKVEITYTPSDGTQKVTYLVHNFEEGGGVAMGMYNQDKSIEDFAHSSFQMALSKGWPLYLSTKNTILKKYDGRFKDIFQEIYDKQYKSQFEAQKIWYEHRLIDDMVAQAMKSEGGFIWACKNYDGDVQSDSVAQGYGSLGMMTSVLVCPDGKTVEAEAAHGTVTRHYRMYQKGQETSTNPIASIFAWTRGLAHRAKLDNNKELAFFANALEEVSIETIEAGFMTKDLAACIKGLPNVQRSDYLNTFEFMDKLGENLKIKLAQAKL
T cruzi growth-1: T. cruzi proliferation inhibition | T. cruzi beta-gal in NIH3T3, GalScreen luminescence, 90 h | inhibition, % at 8.34 µM | actives 5.9% (n = 77,000) | AID 624255;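 active = mean inhibition above about 93%, with at least 55% of replicates each passing it, limit read from the data, passing the limit was not always enough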
T cruzi growth-2: blocks T. cruzi growth in NIH3T3 host cells. shares compounds with T cruzi growth-1. T. cruzi beta-gal in NIH3T3, GalScreen luminescence, 90 h. inhibition, % at 8.35 µM. actives 72% (n = 5,600). AID 651739;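 active = mean replicate inhibition above about 95% and at least 55% of replicates individually reaching it, limit read from the data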
T cruzi growth-3: Trypanosoma cruzi proliferation inhibition | actives 21% (n = 5,600) | inhibition, % at 2.09 µM | shares compounds with T cruzi growth-1 | AID 651740 | T. cruzi beta-gal in NIH3T3, GalScreen luminescence, 90 h;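 active = mean inhibition above about 95%, with at least 55% of replicates also reaching it, limit read from the data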;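 note: plate controls were neutral control median for no effect and positive control median for full effect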
NIH3T3 tox: kills mouse NIH/3T3 fibroblasts. shares compounds with T cruzi growth-1. NIH/3T3 viability, CellTiter-Glo ATP luminescence, 90 h. cytotoxicity (signal decrease), % at 8.35 µM. actives 14% (n = 5,600);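 active = mean signal decrease across replicates above about 35% based on untreated-well scatter, with enough replicates individually passing, limit read from the data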;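 note: 0% = median of neutral control wells and 100% = median of positive control wells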
NIH3T3 tox 2: kills mouse NIH/3T3 fibroblasts | NIH/3T3 viability, CellTiter-Glo ATP luminescence, 90 h | inhibition, % at 24.9 µM | AID 651744 | shares compounds with T cruzi growth-1 | actives 56% (n = 5,600);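 active = mean loss of cell viability signal at or above a set limit, and enough replicates individually reaching it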;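 note: 0% = median of neutral control wells and 100% = median of positive control wells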
Starred values were filed as active, the others as inactive.

For CNC[C@H]1Oc2cc(C#Cc3ccccc3)ccc2S(=O)(=O)N([C@H](C)CO)C[C@@H]1C the results were KDM4C inh -2.3 and IDH1 R132H inh 0.8.
For CN(C)C(=O)c1ccc(-c2ccc3c(c2)[C@H]2[C@H](CCN2C(=O)c2ccc4c(c2)OCO4)[C@@H](CO)N3)cc1 the results were KDM4C inh -1.4, T cruzi growth-1 100.8*, T cruzi growth-2 105.5*, T cruzi growth-3 74.1, NIH3T3 tox -0.1 and NIH3T3 tox 2 1.2.
`C[C@H]1CN([C@@H](C)CO)C(=O)c2cccc(NS(=O)(=O)c3cccs3)c2O[C@H]1CN(C)Cc1ccc(Oc2ccccc2)cc1` gave KDM4C inh 1.0 and T cruzi growth-1 18.4.
Screening N#C[C@@H]1[C@@H](c2ccc(C#Cc3cccc(F)c3)cc2)[C@H](CO)N1C(=O)C1CCCC1 returned KDM4C inh -2.3, T cruzi growth-1 97.2*, T cruzi growth-2 100.4*, T cruzi growth-3 100.8*, NIH3T3 tox 15.5 and NIH3T3 tox 2 78.8*.
Screening C[C@@H]1CN([C@@H](C)CO)C(=O)c2cccc(NC(=O)c3nc4ccccc4s3)c2O[C@H]1CN(C)Cc1ccc(-c2ccccc2)cc1 returned KDM4C inh 0.8 and T cruzi growth-1 52.1.
`Cc1ccccc1S(=O)(=O)N1CC[C@@H]2[C@H]1c1cc(-c3cccc(F)c3)ccc1N(C)[C@H]2CO` gave KDM4C inh -1.1 and T cruzi growth-1 46.0.
Screening COc1ccccc1S(=O)(=O)N(C)C[C@H]1Oc2cc(C#CCC(C)C)ccc2S(=O)(=O)N([C@@H](C)CO)C[C@H]1C returned KDM4C inh 0.5, IDH1 R132H inh 0.1, T cruzi growth-1 113.2*, T cruzi growth-2 95.2*, T cruzi growth-3 108.0*, NIH3T3 tox 12.8 and NIH3T3 tox 2 80.6*.
For N#C[C@H]1[C@@H](c2ccc(-c3cccnc3)cc2)[C@@H](CO)N1C(=O)Nc1ccc(F)cc1 the results were KDM4C inh 0.7, T cruzi growth-1 105.5*, T cruzi growth-2 108.4*, T cruzi growth-3 55.9, NIH3T3 tox -30.4 and NIH3T3 tox 2 -7.6.
`C[C@H]1CN([C@@H](C)CO)C(=O)c2cc(NS(=O)(=O)c3ccc(F)cc3)ccc2O[C@H]1CN(C)S(=O)(=O)c1ccccc1` gave KDM4C inh 0.0, IDH1 R132H inh -4.7 and T cruzi growth-1 22.5.
Screening CCS(=O)(=O)NCC[C@@H]1CC[C@@H](NS(=O)(=O)c2cccc(Cl)c2)[C@@H](CO)O1 returned KDM4C inh -0.1, IDH1 R132H inh -0.1 and T cruzi growth-1 -0.7.
Screening COc1ccc(CN(C)C[C@H]2OCCCC[C@H](C)Oc3ccc(NC(=O)Nc4ccc(OC)cc4)cc3C(=O)N([C@@H](C)CO)C[C@H]2C)cc1 returned KDM4C inh 0.8 and T cruzi growth-1 2.4.
`C[C@H](CO)N1C[C@H](C)[C@@H](CN(C)Cc2ccncc2)Oc2cc(-c3ccccc3)ccc2S1(=O)=O` gave IDH1 R132H inh 2.6 and T cruzi growth-1 61.0.
C[C@@H]1CN([C@@H](C)CO)C(=O)c2cc(NC(=O)Nc3cccc4ccccc34)ccc2O[C@@H](C)CCCCO[C@H]1CN(C)C(=O)Nc1cccc2ccccc12 was read as KDM4C inh -3.1 and T cruzi growth-1 7.8.
`COc1ccc(S(=O)(=O)N(C)C[C@@H]2OCCCC[C@H](C)Oc3ccc(NS(=O)(=O)c4ccc(F)cc4)cc3C(=O)N([C@@H](C)CO)C[C@H]2C)cc1` gave KDM4C inh -0.8, T cruzi growth-1 105.4*, T cruzi growth-2 108.6*, T cruzi growth-3 39.7, NIH3T3 tox -15.3 and NIH3T3 tox 2 4.9.
`CC(C)(C)[S@@](=O)N1Cc2cc(C(=O)NCCc3ccncc3)nc(-c3cccc(-c4cccc(C#N)c4)c3)c2[C@H]1CCO` gave KDM4C inh -3.7, IDH1 R132H inh 0.0 and T cruzi growth-1 78.4.
`CN(C)CC(=O)N1[C@@H](C#N)[C@H](c2ccc(C#CC3CC3)cc2)[C@@H]1CO` gave KDM4C inh -0.1, T cruzi growth-1 96.4*, T cruzi growth-2 96.8*, T cruzi growth-3 44.9, NIH3T3 tox -19.5 and NIH3T3 tox 2 -9.8.
